Shown are actives, neighbours in structure and some others; about 2.4% of the full set was active somewhere.
Insulin prom inh – TRM-6 insulin promoter activity inhibition. TRM-6 cells (human fetal islet line), insulin promoter-eGFP reporter, imaging; reporter expression induced with tamoxifen. inhibition, % at 2 µM. actives 0.9% (n = 130,000). AID 1273;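 active = inhibition above the mean plus 3 SD, with well images judged a real hit on visual review, cut at about 60% in these data, passing the limit was not always enough; inconclusive = inhibition over the cutoff but images rejected on review; inactive = inhibition not above the cutoff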
b-catenin transl – alters nuclear translocation of beta-catenin in HeLa cells | immunofluorescence imaging | actives 0.3% (n = 190,000) | nuclear translocation activity, % at 5 µM | AID 1665;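 active = nuclear translocation activity above 50% at 5 µM, with a well cell count of 50 or more; inconclusive = wells under 50 cells across six images, flagged as toxic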;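 note: per-cell ratio of nuclear to cytoplasmic median beta-catenin stain intensity; plate controls were DMSO negative control for no effect and GSK-3 inhibitor IX positive control for full effect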
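Test system: human HeLa cells, native beta-catenin. Compound dosing: 5 µM primary single dose, 0.1% DMSO, 0.02–20 µM confirmation series. Incubation: compound exposure 24 h at 37°C. Detection: beta-catenin immunostaining with DAPI counterstain, 20x imaging, 6 fields/well. Read-out basis: Nuclear/cytoplasmic beta-catenin signal ratio, % activation.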
ROMK primary – human ROMK K+ channel modulation, primary screen | B-score at 10 µM | Tet-inducible ROMK, thallium flux fluorescence; actives lie on both sides | AID 1918 | actives 2% (n = 130,000);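 active = signal ratio slope over the read window, or its plate-corrected B-score, at least 3 SD from the plate mean, either direction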;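 note: B-score of the F/F0 ratio slope over 7 to 12 s after thallium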
Target sequence (P48048 whole entry, looked up): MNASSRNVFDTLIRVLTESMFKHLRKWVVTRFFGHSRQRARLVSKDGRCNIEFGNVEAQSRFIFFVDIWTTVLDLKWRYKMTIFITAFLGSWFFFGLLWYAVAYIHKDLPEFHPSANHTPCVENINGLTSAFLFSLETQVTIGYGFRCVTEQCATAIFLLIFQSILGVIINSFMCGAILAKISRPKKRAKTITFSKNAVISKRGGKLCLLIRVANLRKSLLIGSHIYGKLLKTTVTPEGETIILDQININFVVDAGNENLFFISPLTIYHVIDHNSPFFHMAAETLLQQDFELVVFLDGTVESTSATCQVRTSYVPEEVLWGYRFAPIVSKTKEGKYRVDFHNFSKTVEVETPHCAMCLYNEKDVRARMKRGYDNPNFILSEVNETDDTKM
HSV augment – increases HSV replication in cells. HSV replication augmentation in cells, fold increase. maximum fold increase. actives 0.005% (n = 220,000). AID 1956; in the data active = maximum fold increase above about 1.5; inconclusive = no clear call, values can overlap the other calls; tested in PC3 cells
MT stabilize HCS – stabilizes microtubules in HeLa cells; % tubulin-high responders, % at 10 µM; actives 0.83% (n = 200,000); HeLa tubulin immunostaining HCS, 24 h; share of cells brighter than vehicle mean+2SD; AID 2205;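 active = plate Z-score above 3 for both tubulin-high and condensed-nucleus cell shares, with cell loss under 80%, at 10 µM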;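 note: anti alpha tubulin signal scored within the nucleus-defined area of each cell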
An asterisk follows results filed as active; i = inactive; ? = inconclusive; . = not tested or not shown.

SMILES	Insulin prom inh	b-catenin transl	ROMK primary	HSV augment	MT stabilize HCS
O=Cc1ccc2noc(-c3ccc(F)cc3)c2c1	-12	-2	-3.1*	i	2
Cc1ccccc1CS(=O)(=O)c1nnc([C@H](Cc2ccccc2)NC(=O)OC(C)(C)C)o1	78*	.	-0.93	i	1
O=C(Nc1cccnc1)c1ccc(COc2ccccc2Br)o1	.	.	.	i	26*
O=C(N/N=C/c1ccc2c(c1)OCCO2)c1ccncc1	.	0	.	i	.
CCOc1ccc(-c2n[nH]c(C)c2-c2ccccc2OC)c(O)c1	-8	3	-0.17	i	27*
Cc1ccc(/C=C2\SC(=S)N(C(Cc3ccccc3)C(=O)O)C2=O)cc1 (stereo unspecified)	27	-1	-3*	i	3
CCN(CC)CC(O)COc1ccccc1C(=O)CCc1ccccc1 (stereo unspecified)	.	0	-0.9	i	3
N=c1n(CCN2CCOCC2)c2ccccc2n1CC(=O)c1ccc(Cl)c(Cl)c1	.	6	-4.9*	i	6
CCOC(=O)N1CCN(C(=O)c2ccccc2-c2ccccc2)CC1	-220	50	.	i	32*
C=C(C)CSc1nc2nc(C)c(Br)cc2[nH]1	79*	-3	0.85	i	2
Cc1cc(O)c(C(C)C)cc1C1(c2cc(C(C)C)c(O)cc2C)OC(=O)c2ccccc21	.	0	.	i	.
CC(=O)Nc1ccc(NC(=O)/C=C/c2cccc(C(F)(F)F)c2)cc1	-7	3	0.47	i	1
COc1cc(CC(C#N)(CO)c2nc3ccccc3[nH]2)ccc1OC(F)F (stereo unspecified)	-11	0	.	i	2
CCOc1ccc(-c2c(=O)n(OCc3ccc([N+](=O)[O-])cc3)c3ccccc3[n+]2[O-])cc1	.	0	.	i	5
COc1ccc(-n2c(C)c(C(C)=O)c(C(C)=O)c2C)cc1OC	71*	-5	0.23	i	3
CCOC(=O)c1[nH]c2cc(OC)c(OC)cc2c1NC(=O)CN1CCN(c2ccc(OC)cc2)C(C)C1 (stereo unspecified)	67*	0	.	i	5
CCCn1c(SCC(=O)N2CCCC(C)C2)nnc1-c1ccccn1 (stereo unspecified)	.	0	-0.31	i	2
O=c1oc(-c2cccs2)nc2sc3c(c12)CCCC3	68*	.	-0.53	i	2
O=C(NC1CCCCCC1)c1cc(S(=O)(=O)N2CCOCC2)ccc1N1CCCCC1	10	-5	.	i	1
COc1ccc(-n2c(N)c(C(=O)NCC3CCCO3)c3nc4ccccc4nc32)c(OC)c1 (stereo unspecified)	.	1	.	i	3
Nc1ccc(/C=C/C(=O)c2cccs2)cc1	-143	-1	-6*	i	2
O=C(CN1C(=O)C2CC=CCC2C1=O)Nc1ccc(S(=O)(=O)N2CCOCC2)cc1 (stereo unspecified)	73*	0	-0.52	i	4
COc1ccccc1/C=C/C=N/n1c(-c2n[nH]c3c2CCC3)n[nH]c1=S	.	62*	-0.03	i	.
O=C(CSc1nnnn1-c1ccc2c(c1)OCO2)NCc1ccccc1	5	.	.	i	42*
CCN(CC)S(=O)(=O)c1ccc(NN=c2c(=O)c3ccccc3c2=O)cc1	.	-2	.	i	.
SMILES	Insulin prom inh	b-catenin transl	ROMK primary	HSV augment	MT stabilize HCS
COc1ccc(CC(=O)Nc2cccc(-c3nnc(-c4ccc(C)cc4)o3)c2)cc1OC	.	4	0.36	i	4
CCCC(=NCCc1c(C)[nH]c2ccccc12)C1=C(O)CC(c2ccccc2)CC1=O (stereo unspecified)	-81	132*	1	i	26*
COc1cc2cc(CN(CCc3ccccc3C)C(=S)NCCCN(C)C)c(=O)[nH]c2cc1OC	-30	0	-1.9	i	3
Cc1[nH]n2c(=O)c3c(nc2c1-c1ccccc1)CCC3	83*	.	.	i	2
O=C(CS(=O)(=O)c1c[nH]c2ccccc12)N1CCCCCC1	-9	0	-0.19	i	2
CCC(=O)N1CCN(c2ccccc2NC(=O)c2ccc(-c3cccc([N+](=O)[O-])c3)o2)CC1	0	0	.	i	1
N#Cc1c(-c2cccs2)nc(SCc2ccc(Cl)cc2)[nH]c1=O	40	1	3.6*	i	2
N#C/C(=C/c1ccc(N2CCOCC2)o1)C(=O)Nc1ccccc1	.	1	.	?	3
O=C(Nc1nnc(-c2ccc(F)cc2)o1)c1cc(Cl)sc1Cl	-257	1	3.2*	i	2
CC(C)CCNC(=O)c1cc(-c2ccncc2)nc2ccc(S(=O)(=O)N3CCOCC3)cc12	-44	-4	1.3	i	17*
COc1ccc2[nH]c(C)cc(=O)c2c1	-50	1	.	i	3
CC(=O)Nc1ccc(S(=O)(=O)N2CCN(Cc3ccncc3)CC2)cc1	-69	-1	0.9	i	5
O=c1cc(-c2ccccc2)[nH]c2ccccc12	-279	193*	1.5	i	32*
CSCCC(NC(=O)c1ccccc1)C(=O)N/N=C(\C)c1ccccc1 (stereo unspecified)	14	-2	.	i	2
COc1ccc2nc(SCC(=O)C(C)(C)C)[nH]c2c1	.	0	.	i	.
COC(=O)c1c(NC(=O)c2ccccc2N(C)S(=O)(=O)c2ccccc2)sc2c1CCCC2	.	2	.	i	22*
CCOc1nc(NC(=O)NS(=O)(=O)c2ccccc2F)nc(-c2ccccc2)n1	91*	-1	-0.85	i	2
COc1ccc(C(=O)n2c(-c3ccco3)nc3ccccc32)cc1	41	75*	0.88	i	24*
O=C(NCc1ccco1)c1ccc(C(F)(F)F)cc1	78*	-2	0.81	i	3
CCOc1ccc(/C=C2\C(=O)c3ccccc3OC2c2ccccc2)cc1 (stereo unspecified)	8	.	.	i	36*
Cc1ccc(Oc2nnc(-c3cccs3)c3ccccc23)cc1	81*	0	0.17	i	2
O=C(CSc1nc(-c2ccco2)cc(C(F)(F)F)n1)Nc1ccc2c(c1)OCO2	-94	3	0.081	i	29*
CC1=C(C(=O)OCc2ccccc2)C(c2cccnc2)c2c(n(C)c(=O)n(C)c2=O)N1 (stereo unspecified)	-13	0	.	i	1
CC(C)CNC(=O)CN(C1CCCCC1)S(=O)(=O)c1ccccc1	.	-2	-1.4	i	5
CCc1nc(N2CCCCC2C)c2oc3ccccc3c2n1 (stereo unspecified)	.	114*	.	i	31*
SMILES	Insulin prom inh	b-catenin transl	ROMK primary	HSV augment	MT stabilize HCS
O=C1CCC/C1=C/Nc1ccc(Cl)cc1	82*	0	-0.29	i	4
COc1ccccc1CN1CCNC(=O)C1CC(=O)NCCc1cnccn1 (stereo unspecified)	.	0	.	i	2
O=S(=O)(c1ccccc1)N(CC(O)COc1ccccc1)c1ccccc1 (stereo unspecified)	.	-1	.	i	.
CCc1ccc(-c2nc(CN3CCC(C(=O)NCCN(CC)c4ccccc4)CC3)c(C)o2)cc1	.	-3	.	i	93
Cc1nc2sc(C(=O)c3ccccc3)c(N)c2c(C)c1C	.	-1	0.79	i	4
CCN1C(=O)[C@H]2[C@H]3[C@H](O)[C@H](O)C/C(=N\OC[C@@H](C)[C@H](OCc4ccccc4)C(C)C)[C@@H]3CC[C@H]2C1=O	30	.	-1.4	.	4
CC1=NOC(=O)/C1=C/c1ccc(-c2ccc(Cl)cc2)o1	10	30	-2.7*	i	1
